Assay results taken from ChEMBL document CHEMBL1144146, “Antibacterial and antiandrogen flavonoids from Sophora flavescens” (1999).
Converted amounts (≈) assume the structure as drawn.

What was measured:
[1] = test system: Bacillus subtilis; assay: Antimicrobial activity against Bacillus subtilis after 48 hrs by agar plate dilution method; format: functional
In short: (§1)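 Strains cultured at 37 °C in soybean–casein digest broth; activity determined by agar plate dilution (described alongside broth microtiter dilution), read after 48 h incubation at 37 °C.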

[2] = test system: Staphylococcus aureus; assay: Antimicrobial activity against Staphylococcus aureus after 48 hrs by agar plate dilution method; format: functional; in short: as §1
[3] = Inhibition of testosterone-5-alpha-reductase at 50 ug/mL
[4] = Inhibition of testosterone-5-alpha-reductase at 100 ug/mL
[5] = Displacement of [3H]DHT from 5-alpha-dihydrotestosterone receptor at 100 ug/mL
[6] = Displacement of [3H]DHT from 5-alpha-dihydrotestosterone receptor at 200 ug/mL
[7] = Inhibition of testosterone-5-alpha-reductase at 200 ug/mL
[8] = Displacement of [3H]DHT from 5-alpha-dihydrotestosterone receptor at 50 ug/mL
[9] = test system: Staphylococcus epidermidis; assay: Antimicrobial activity against Staphylococcus epidermidis after 48 hrs by agar plate dilution method; format: functional; in short: as §1
[10] = test system: Cutibacterium acnes; assay: Antimicrobial activity against Propionibacterium acnes after 48 hrs by agar plate dilution method; format: functional; in short: as §1

Structure (SMILES) | MIC [1] | MIC [2] | inhibition [3] | inhibition [4] | Activity [5] | Activity [6] | inhibition [7] | Activity [8] | MIC [9] | MIC [10]
COc1cc([C@@H]2CC(=O)c3c(cc(O)c(CC=C(C)C)c3O)O2)c(O)cc1O [KUSHENOL V] | 10 µg/mL (≈ 25.9 µM) | 10 µg/mL (≈ 25.9 µM) |  |  |  |  |  |  |  | 
CC(C)=CCc1c(O)cc(O)c2c1O[C@H](c1ccccc1O)CC2=O [KUSHENOL S] | 5 µg/mL (≈ 14.7 µM) | 5 µg/mL (≈ 14.7 µM) | 7.3% | 22.9% | 47.7% | 70% | 37.4% | 37.8% |  | 
C=C(C)C(CC=C(C)C)Cc1c(O)cc(OC)c2c1O[C@H](c1ccc(O)cc1O)CC2=O (some centres not stated) [KURARINONE] | 2.5 µg/mL (≈ 5.7 µM) | 2.5 µg/mL (≈ 5.7 µM) | 0.7% | 40.5% | 89.2% | 88% | 93.8% | 61.1% |  | 
C=C(C)C(CC=C(C)C)Cc1c(O)cc(O)c2c1O[C@H](c1ccccc1O)CC2=O (some centres not stated) | 2.5 µg/mL (≈ 6.12 µM) | 5 µg/mL (≈ 12.2 µM) | 21.9% | 51.4% | 89.3% | 89.6% | 77.3% | 60.1% | 5 µg/mL (≈ 12.2 µM) | 10 µg/mL (≈ 24.5 µM)
C=C(C)C(CC=C(C)C)Cc1c(O)cc(OC)c2c1O[C@H](c1ccc(O)cc1O)[C@@H](O)C2=O (some centres not stated) |  |  | 14% | 50.9% | 81.4% | 84.2% | 85.1% | 60.2% |  | 
C=C(C)[C@H](CCC(C)(C)O)Cc1c(O)cc(O)c2c1O[C@H](c1ccccc1O)CC2=O |  |  | 3.2% | 54.8% | 84.9% | 89.2% | 95.4% | 35% |  | 
C=C(C)C(CCC(C)(C)O)Cc1c(O)cc(OC)c2c1O[C@H](c1ccc(O)cc1O)CC2=O (some centres not stated) |  |  | -1% | -0.2% | 27.9% | 65.8% | 11.9% | 15.5% |  | 
COc1cc(C2CC(=O)c3c(O)cc(O)c(CC=C(C)C)c3O2)c(O)cc1O (racemic) [KUSHENOL W] | 10 µg/mL (≈ 25.9 µM) | 10 µg/mL (≈ 25.9 µM) |  |  |  |  |  |  |  | 
CC1(C)C=Cc2c(ccc3c2OC[C@@H](c2ccc(O)cc2O)C3)O1 |  |  | 32.5% | 84.3% | 88.2% |  |  | 63.2% |  | 
C=C(C)C(CC=C(C)C)Cc1c(O)cc(OC)c2c1O[C@H](c1ccccc1O)CC2=O (some centres not stated) [KUSHENOL R] | 2.5 µg/mL (≈ 5.92 µM) | 5 µg/mL (≈ 11.8 µM) | 4.1% | 23.6% | 67.5% | 82.4% | 73.5% | 27.3% | 5 µg/mL (≈ 11.8 µM) | 10 µg/mL (≈ 23.7 µM)
C=C(C)C(CC=C(C)C)Cc1c(O)cc(OC)c2c1O[C@H](c1ccc(O)cc1)CC2=O (some centres not stated) [KUSHENOL U] | 10 µg/mL (≈ 23.7 µM) | 10 µg/mL (≈ 23.7 µM) | 7.4% | 50.3% | 85.1% | 96.9% | 84.4% | 52.6% | 10 µg/mL (≈ 23.7 µM) | 10 µg/mL (≈ 23.7 µM)
C=C(C)C(CC=C(C)C)Cc1c(O)cc(O)c2c1O[C@H](c1ccc(O)cc1O)CC2=O (some centres not stated) | 2.5 µg/mL (≈ 5.89 µM) | 2.5 µg/mL (≈ 5.89 µM) | 51.4% | 86.4% | 85.8% | 90.1% | 94.2% | 80.3% | 10 µg/mL (≈ 23.6 µM) | 10 µg/mL (≈ 23.6 µM)
C=C(C)C(CC=C(C)C)Cc1c(O)cc(O)c2c1O[C@H](c1ccc(O)cc1O)[C@@H](O)C2=O (some centres not stated) [KUSHENOL X] | 10 µg/mL (≈ 22.7 µM) | 10 µg/mL (≈ 22.7 µM) | 30.9% | 84.5% | 90.5% | 88.6% | 96.4% | 68.9% |  | 
CC(C)=CCC(Cc1c(O)cc(O)c2c1O[C@H](c1ccc(O)cc1O)CC2=O)C(C)CO (some centres not stated) [KUSHENOL Q] | 5 µg/mL (≈ 11.3 µM) | 5 µg/mL (≈ 11.3 µM) | 0.9% | 34.8% | 82.4% | 92.7% | 88.5% | 66.1% |  | 
CC(C)=CCc1c(O)cc(O)c2c1O[C@H](c1ccc(O)cc1O)CC2=O [LEACHIANONE G] | 2.5 µg/mL (≈ 7.02 µM) | 5 µg/mL (≈ 14 µM) | 25.3% | 80.5% | 84.8% | 94.5% | 89.9% | 74.2% |  | 
C=C(C)C(CC=C(C)C)Cc1c(O)cc(OC)c2c1O[C@H](c1ccc(O)cc1OC)CC2=O (some centres not stated) | 2.5 µg/mL (≈ 5.52 µM) | 2.5 µg/mL (≈ 5.52 µM) | 34.1% | 79.3% | 58.9% | 58.4% | 94.7% | 73.7% | 10 µg/mL (≈ 22.1 µM) | 25 µg/mL (≈ 55.2 µM)
C=C(C)C(CCC(C)(C)O)Cc1c(O)cc(O)c2c1O[C@H](c1ccc(O)cc1O)CC2=O (some centres not stated) |  |  | 3.5% | 41.3% | 75.4% | 83% | 82.2% | 43.9% |  | 
